Source: PMC9292889 (Clinical Pharmacology in Drug Development, 2020)
“Also recorded” adds a separate entry of the source. Marks after values point to notes of the source that are not given here.

Key:
[1] = test system: multidrug and toxin extrusion protein 2‐K; conditions: in vitro; cited from earlier work
P‐glycoprotein = conditions: in vitro; cited from earlier work
[2] = cited from earlier work
Safety and tolerability = type: in vivo, human; conditions: for Number of subjects (%) with ≥1 AE, all causalities: single and multiple doses
Method in brief: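 Fasted healthy Chinese adults received oral test compound (2, 4, 10 mg) or placebo, single dose on day 1 then once daily on days 4–10, blinded and randomized. TEAEs were defined as onset or worsening after dosing and coded by MedDRA term. They were tabulated by treatment, relationship to drug, day of onset and severity. Single 12-lead ECGs, supine/standing blood pressure and pulse rate, and laboratory tests were also recorded.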

[3] = test system: organic anion transporter 3; conditions: in vitro; cited from earlier work
[4] = Clinical laboratory tests; type: in vivo, human; conditions: for maximum mean decrease in ANC: day 10, 8 hours after dosing; for maximum mean decrease from baseline in ANC: day 1, 8 hours after dosing
Method in brief: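 Randomized, subject- and investigator-blinded study in healthy Chinese adults (screening ANC ≥2000 cells/μL). Oral dose of 2, 4 or 10 mg test compound or placebo, given after an overnight fast of at least 10 h with 200 mL water, meals 3 h later. Single dose on day 1, then once daily on days 4–10. Clinical laboratory tests were run throughout, and ANC/ALC change was taken from baseline.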

[5] = patients weighing <40 kg; cited from earlier work
cytochrome P450 3A4 = conditions: oxidative metabolism mediated by cytochrome P450 3A4; cited from earlier work
[6] = test system: breast cancer resistance protein; conditions: in vitro; cited from earlier work
[7] = Single-dose plasma pharmacokinetics; type: in vivo, human; conditions: for Ratio of dose‐normalized geometric means AUC0‐∞ (90%CI) / Ratio of dose‐normalized geometric means Cmax (90%CI) / half-life: day 1; for half-life / Cmax / Tmax: human, plasma; for half-life: oral, across the 2‐ to 10‐mg dose range; for Cmax / Tmax: po; for Tmax: day 1, median (range); for CL/F: day 1, arithmetic mean (SD)
Method in brief: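 Fasted healthy Chinese adults took a single oral dose of test compound (2, 4 or 10 mg) with 200 mL water on day 1. Plasma was sampled at 0.5–48 h by LC-MS/MS (K2EDTA plasma, liquid-liquid extraction, validated 0.200–200.00 ng/mL). Noncompartmental Cmax, tmax, AUC0‑∞ and CL/F were derived. A power model gave ratios of dose-normalized geometric means against 2 mg, with 90% CI.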

[8] = Multiple-dose plasma pharmacokinetics; type: in vivo, human; conditions: for CL/F / RA (accumulation ratio): day 10, arithmetic mean (SD), N = 8; for Ratio of dose‐normalized geometric means AUCτ,ss (90%CI) / Ratio of dose‐normalized geometric means Cmax,ss (90%CI): multiple dose, day 10
Method in brief: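 Oral test compound (2, 4, 10 mg) was given once daily on days 4–10 after an overnight fast of at least 10 h. Plasma was sampled predose on days 4–10 to judge steady state, and at 0.5–48 h after the day-10 dose. LC-MS/MS after liquid-liquid extraction from K2EDTA plasma, validated 0.200–200.00 ng/mL. Noncompartmental AUCτ,ss, Cmax,ss, tmax, t½, CL/F and accumulation ratio were derived.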

## CCS(=O)(=O)N1CC(CC#N)(n2cc(-c3ncnc4[nH]ccc34)cn2)C1 [Baricitinib]
[1]
  transporter substrate: substrate
P‐glycoprotein
  transporter substrate: substrate
[2]
  excreted in the urine in an unchanged form: ~75%
  mean renal clearance: ~12 L/h^2
  oral‐dose clearance: 17 L/h
[2]; healthy White subjects, noncompartmental PK method
  mean terminal‐phase t1/2: approximately 8 hours
[2]; healthy White volunteers
  geometric mean terminal‐phase disposition half‐life (t1/2): about 8 hours
Safety and tolerability; 2 mg (N = 8)
  ALT increased, drug related (number of TEAEs [number of subjects with TEAEs]): 0
  ANC decreased, drug related (number of TEAEs [number of subjects with TEAEs]): 0
  AST increased, drug related (number of TEAEs [number of subjects with TEAEs]): 0
  Bilirubin increased, drug related (number of TEAEs [number of subjects with TEAEs]): 0
  ECG abnormal, drug related (number of TEAEs [number of subjects with TEAEs]): 0
  Hypotension, drug related (number of TEAEs [number of subjects with TEAEs]): 0
  Orthostatic hypotension, drug related (number of TEAEs [number of subjects with TEAEs]): 0
  Overall drug related TEAEs (number of TEAEs [number of subjects with TEAEs]): 0 (0)
  Total number of TEAEs (all severities were “mild”), n, all causalities: 2
  Number of subjects (%) with ≥1 AE, all causalities: 1 (12.5)
Safety and tolerability; 4 mg (N = 9)
  ALT increased, drug related (number of TEAEs [number of subjects with TEAEs]): 1 (1)
  ANC decreased, drug related (number of TEAEs [number of subjects with TEAEs]): 1 (1)
  AST increased, drug related (number of TEAEs [number of subjects with TEAEs]): 1 (1)
  Bilirubin increased, drug related (number of TEAEs [number of subjects with TEAEs]): 0
  ECG abnormal, drug related (number of TEAEs [number of subjects with TEAEs]): 0
  Hypotension, drug related (number of TEAEs [number of subjects with TEAEs]): 0
  Orthostatic hypotension, drug related (number of TEAEs [number of subjects with TEAEs]): 0
  Overall drug related TEAEs (number of TEAEs [number of subjects with TEAEs]): 3 (2)
  Total number of TEAEs (all severities were “mild”), n, all causalities: 3
  Number of subjects (%) with ≥1 AE, all causalities: 2 (22.2)
Safety and tolerability; 10 mg (N = 8)
  ALT increased, drug related (number of TEAEs [number of subjects with TEAEs]): 2 (2)
  ANC decreased, drug related (number of TEAEs [number of subjects with TEAEs]): 0
  AST increased, drug related (number of TEAEs [number of subjects with TEAEs]): 1 (1)
  Bilirubin increased, drug related (number of TEAEs [number of subjects with TEAEs]): 1 (1)
  ECG abnormal, drug related (number of TEAEs [number of subjects with TEAEs]): 0
  Hypotension, drug related (number of TEAEs [number of subjects with TEAEs]): 0
  Orthostatic hypotension, drug related (number of TEAEs [number of subjects with TEAEs]): 1 (1)
  Overall drug related TEAEs (number of TEAEs [number of subjects with TEAEs]): 5 (4)
  Total number of TEAEs (all severities were “mild”), n, all causalities: 6
  Number of subjects (%) with ≥1 AE, all causalities: 4 (50.0)
Safety and tolerability; all TEAEs reported during the study
  Severity of TEAEs: mild
Safety and tolerability; during the study
  Serious adverse events (SAEs): no SAEs reported
Safety and tolerability; following administration of baricitinib 2 to 10 mg
  12‐lead ECG changes: no clinically significant dose‐dependent ECG changes
Safety and tolerability; single and multiple oral once‐daily doses up to 10 mg
  Tolerability: generally well tolerated
[3]
  transporter substrate: substrate
[4]; days 1 and 10
  time for ANC and ALC values to return to baseline postdose: ≤ 24 h
[4]; multiple dose 2 mg
  maximum mean decrease in ANC: 0.096 GI/L
[4]; multiple dose 4 mg
  maximum mean decrease in ANC: 0.706 GI/L
[4]; multiple dose 10 mg
  maximum mean decrease in ANC: 1.443 GI/L
[4]; single and multiple doses
  time of increase in ALC after dosing: 16 h
  time of maximum decrease in ANC after dosing: 8 h
[4]; single dose 2 mg
  maximum mean decrease from baseline in ANC: 0.616 GI/L
[4]; single dose 4 mg
  maximum mean decrease from baseline in ANC: 0.808 GI/L
[4]; single dose 10 mg
  maximum mean decrease from baseline in ANC: 1.706 GI/L
[5]
  t1/2 compared with adult populations: substantially shorter
Cytochrome P450 3A4
  dose identified as undergoing biotransformation: < 10%
[6]
  transporter substrate: substrate
[7]; 4 mg vs 2 mg, single dose
  Ratio of dose‐normalized geometric means AUC0‐∞ (90%CI): 1.05 (1.00‐1.11)
  Ratio of dose‐normalized geometric means Cmax (90%CI): 1.09 (0.97‐1.22)
[7]; 10 mg vs 2 mg, single dose
  Ratio of dose‐normalized geometric means AUC0‐∞ (90%CI): 1.13 (1.01‐1.26)
  Ratio of dose‐normalized geometric means Cmax (90%CI): 1.22 (0.94‐1.58)
[7]; mean t1/2, single dose
  half-life: 5.9 to 7.4 h
[7]; t1/2, individual values, single dose
  half-life: 4.5 to 11.8 h
[7]; 2 mg
  Cmax: 24.6 ng/mL
[7]; 2 mg, single oral 2 mg, N = 8
  Tmax: 1 h
[7]; 4 mg
  Cmax: 51.3 ng/mL
[7]; 4 mg, single oral 4 mg, N = 9
  Tmax: 1 h
[7]; 10 mg
  Cmax: 152 ng/mL
[7]; 10 mg, single oral 10 mg, N = 8
  Tmax: 0.75 h
[7]; single oral 2 mg, N = 8
  CL/F: 14.5 (1.76) L/h
[7]; single oral 4 mg, N = 8
  CL/F: 15.0 (2.48) ^a L/h
[7]; single oral 10 mg, N = 8
  CL/F: 12.9 (1.24) L/h
[8]; 2 mg once daily
  CL/F: 13.9 (1.66) L/h
  RA (accumulation ratio): 1.11 (0.11)
[8]; 4 mg once daily
  CL/F: 15.3 (2.64) L/h
  RA (accumulation ratio): 1.06 (0.20)
[8]; 4 mg vs 2 mg
  Ratio of dose‐normalized geometric means AUCτ,ss (90%CI): 1.03 (0.97‐1.09)
  Ratio of dose‐normalized geometric means Cmax,ss (90%CI): 0.99 (0.91‐1.08)
[8]; 10 mg once daily
  CL/F: 13.1 (1.95) L/h
  RA (accumulation ratio): 1.05 (0.07)
[8]; 10 mg vs 2 mg
  Ratio of dose‐normalized geometric means AUCτ,ss (90%CI): 1.07 (0.94‐1.23)
  Ratio of dose‐normalized geometric means Cmax,ss (90%CI): 0.99 (0.81‐1.20)
[8]; human, plasma, oral, 2 mg
  AUC: 146 ng·h/mL
  Cmax: 28.6 ng/mL
  Tmax: 0.5 h
  half-life: 5.68 h
[8]; human, plasma, oral, 4 mg
  AUC: 268 ng·h/mL
  Cmax: 49.6 ng/mL
  half-life: 7.55 h
[8]; human, plasma, oral, 10 mg
  AUC: 778 ng·h/mL
  Cmax: 138 ng/mL
  half-life: 7.39 h
[8]; once‐daily dosing days 4 through 10, predose samples
  Attainment of steady‐state plasma concentrations: after the second day of once‐daily dosing; also recorded: after the second once‐daily dose
